Data set [1] relates to SW-620. As to the kind of experiment: Inhibition of colony formation in human SW620 cells incubated for 14 days by crystal violet staining based assay. It counts as functional, cell-based. In a few lines: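 SW480, SW620 or HT29 cells seeded at 300/well in 3 mL medium in 6-well plates with a concentration series of compound. After 14 days, fixed in 4% formaldehyde and stained with 0.5% crystal violet in 25% aqueous MeOH; colonies photographed.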

Data set [2] deals with SW-620. As to the kind of experiment: Induction of apoptosis in human SW620 cells assessed as necrotic cells level at 1 uM incubated for 48 hrs by AAD-7 and FITC-annexin-V staining based flow cytometry (reference value: 0.027%). It counts as functional.
Data set [3] is filed under the species Homo sapiens. The data set can be described thus: Inhibition of Wnt/beta-Catenin signaling in human SW620 cells assessed as reduction in beta-catenin protein level at 1 to 30 uM by Western blot analysis. It counts as cell-based. In a few lines: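 SW620 cells treated with a dose range of compound and lysed in RIPA buffer with protease inhibitor. Protein at 2 mg/mL, denatured at 98 °C for 5 min, run on 7.5% SDS-PAGE and transferred to nitrocellulose. Blocked in 5% BSA; rabbit anti-β-catenin (1:2,000) overnight at 4 °C with β-actin as loading control. HRP secondary (1:8000), 2 h; ECL detection.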

Data set [4] deals with T1, AMP-activated protein kinase, AMPK (Homo sapiens) (UniProt P54646+O43741+P54619+Q9UGJ0+Q9Y478+Q13131+Q9UGI9). The data set can be described thus: Activation of AMPK in human SW620 cells assessed as increase in AMPK phosphorylation incubated for 24 hrs by Western blot analysis. It counts as cell-based. In a few lines: (§1)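 SW620 cells in RPMI 1640 with 10% FBS, treated over a concentration range. Lysed in RIPA with protease inhibitors, 20 µL of 2 mg/mL protein run on 7.5% SDS-PAGE, transferred to nitrocellulose, blocked in 5% BSA. Rabbit primaries (Axin-1, ACC, pACC, AMPK, pAMPK at 1:1,000; β-actin 1:2,000) overnight at 4 °C, HRP secondary 1:8000 for 2 h, ECL.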
On the technique in general: In western blotting, separated proteins are transferred to a membrane and probed.

Data set [5] addresses T1, AMP-activated protein kinase, AMPK (Homo sapiens). As to the kind of experiment: Activation of AMPK in HEK293 cells with Axin-1 knockdown assessed as increase in AMPK phosphorylation at T172 residue at 10 uM incubated for 24 hrs by Western blot analysis. It counts as cell-based.
Data set [6] can be described thus: Toxicity in C57BL/6 mouse assessed as effect on AST level at 100 mg/kg/day, ip for 21 days. It counts as organism-based. The settings on record: in vivo, 504 h.
Data set [7] relates to SW-620. The data set can be described thus: Growth inhibition of human SW620 cells incubated for 72 hrs by Cell-titer-fluor reagent based assay. The following applies: SW-620, 72 h. It counts as functional. In a few lines: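 SW620 cells, parental, overexpressing β-catenin S33Y, or with Axin-1 knocked down by lentiviral shRNA. Treated with compound or vehicle for 72 h.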

A short description of data set [8]: AUC (0 to infinity) in C57BL/6J mouse at 5 mg/kg, po by UPLC-MS analysis. It counts as ADME, organism-based. Set-up: dose 5 mg/kg, time infinity, route oral. The settings on record: in vivo. In a few lines:
(§2)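 Male C57BL/6J mice, 2-3 months, 23-26 g. Single 5 mg/kg dose in 5% Kolliphor in saline, given iv (n=3) or by oral gavage (n=5). Tail-vein blood taken at 0.25, 0.5, 1, 4, 8 and 12 h and spun to plasma. Plasma analysed by LC-MS/MS on a triple quadrupole with a C18 column. Parameters from non-compartmental analysis.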

Data set [9] deals with Protein kinase C theta type (Homo sapiens) (UniProt Q04759). The data set can be described thus: Inhibition of PRKCQ (unknown origin) at 1000 nM relative to control. An outline of the steps:
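Single-concentration screen at 1000 nM against a 273-kinase panel, reported as percent inhibition.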

The species entered for data set [10] is Homo sapiens. As to the kind of experiment: Inhibition of Wnt/beta-Catenin signaling (unknown origin) expressed in recombinant human Wnt-3a-induced Wnt-HEK293 cells assessed as increase in beta-catenin degradation at 1 uM by Western blot analysis. It counts as cell-based.
Data set [11] is described as follows: Toxicity in C57BL/6 mouse assessed as effect on albumin level at 100 mg/kg/day, ip for 21 days. It counts as organism-based. The settings on record: in vivo, 504 h.
Data set [12] is described as follows: Oral bioavailability in C57BL/6J mouse at 5 mg/kg by UPLC-MS analysis. It counts as ADME, organism-based. The settings on record: in vivo. In a few lines:
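Male C57BL/6J mice, 2–3 months old, 23–26 g. Single 5 mg/kg dose in 5% Kolliphor in saline, IV (n = 3) or oral gavage (n = 5). Tail-vein blood taken at 0.25, 0.5, 1, 4, 8 and 12 h and centrifuged to plasma. Analysed by LC-MS/MS (QTRAP 4000, C18 column); parameters from non-compartmental analysis.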

The subject of data set [13] is SW-620. The data set can be described thus: Induction of apoptosis in human SW620 cells assessed as early apoptotic cells level at 10 uM incubated for 48 hrs by AAD-7 and FITC-annexin-V staining based flow cytometry (reference value: 18.6%). It counts as functional. For orientation: Flow cytometry measures light scatter and fluorescence of single cells or particles in a stream.

The nature of data set [14]: Toxicity in C57BL/6 mouse assessed as effect on ALT level at 100 mg/kg/day, ip for 21 days. It counts as organism-based. The settings on record: in vivo, 504 h.
The nature of data set [15]: Half life in C57BL/6J mouse at 5 mg/kg, iv by UPLC-MS analysis. It counts as ADME, organism-based. The settings on record: in vivo. In a few lines:
as §2

In data set [16] the test system is SW-620. As to the kind of experiment: Induction of Axin-1 protein expression in human SW620 cells by Western blot analysis. It counts as functional, cell-based. In a few lines:
as §1

The subject of data set [17] is SW-620. The data set can be described thus: Antitumor activity against human SW620 cells xenografted in nude mouse assessed as reduction in tumor weight at 50 mg/kg, ip QD for 32 consecutive days. It counts as functional, organism-based. In a few lines: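 Six-week-old nude mice injected subcutaneously with 2×10^6 SW620 cells. Randomised at mean tumor volume 100–200 mm³ (n=6/group). Given 10 or 50 mg/kg ip daily for 32 consecutive days; vehicle 10% DMSO, 10% Kolliphor, 80% saline. Tumor volume measured every other day. Tumors weighed after euthanasia at day 32. t test against vehicle.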
A general note: Xenograft models place foreign cells or tissue in a host animal.

Data set [18] is described as follows: AUC (0 to infinity) in C57BL/6J mouse at 5 mg/kg, iv by UPLC-MS analysis. It counts as ADME, organism-based. Set-up: dose 5 mg/kg, route intravenous, time infinity. The following applies: in vivo. In a few lines: as §2
Data set [19] is described as follows: Inhibition of Wnt/beta-Catenin signaling (unknown origin) expressed in recombinant human Wnt-3a-induced Wnt-HEK293 cells incubated for 24 hrs by luciferase reporter gene assay. It counts as cell-based. In a few lines: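 Stably transfected Wnt-HEK293 cells, 2000/well in DMEM + 10% FBS, incubated overnight at 37 °C. Compounds pin-transferred, then recombinant human Wnt-3a added (200 ng/mL stock); unstimulated control wells received medium. After 24 h at 37 °C, ONE-Glo luminescence read after 30 min at room temperature; CellTiter-Fluor viability read in parallel. IC50 reported as mean ± SD of three independent experiments.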

Data set [20] has as its system SW-620. As to the kind of experiment: Induction of apoptosis in human SW620 cells assessed as viable cells level at 1 uM incubated for 48 hrs by AAD-7 and FITC-annexin-V staining based flow cytometry (reference value: 73.8%). It counts as functional.
The test system of the next data set is HT-29. As to the kind of experiment: Induction of apoptosis in human HT-29 cells incubated for 48 hrs by AAD-7 and FITC-annexin-V staining based flow cytometry. It counts as functional, cell-based.
Data set [21] is filed under the species Homo sapiens. The data set can be described thus: Inhibition of Wnt/beta-Catenin signaling in human SW620 cells assessed as reduction in c-Myc mRNA expression at 10 uM incubated for 24 hrs by real-time PCR analysis. It counts as cell-based. An outline of the steps: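 SW620 cells (RPMI 1640, 10% FBS) in 6-well plates, incubated 24 h, then treated with compound at several concentrations, three replicates each, for 24 h. Total RNA isolated with Trizol/phenol-chloroform; 2 µg reverse transcribed; Wnt target gene mRNA quantified by PCR.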

Calls of active or inactive are those of the source. No cut-off for these calls is given here.

Experimental findings from ChEMBL document CHEMBL4414663, “Pyrazole-4-Carboxamide (YW2065): A Therapeutic Candidate for Colorectal Cancer via Dual Activities of Wnt/β-Catenin Signaling Inhibition and AMP-Activated Protein Kinase (AMPK) Activation” (J Med Chem, 2019) are described below.

Chain of Protein kinase C theta type (Homo sapiens) (Q04759 whole entry, looked up): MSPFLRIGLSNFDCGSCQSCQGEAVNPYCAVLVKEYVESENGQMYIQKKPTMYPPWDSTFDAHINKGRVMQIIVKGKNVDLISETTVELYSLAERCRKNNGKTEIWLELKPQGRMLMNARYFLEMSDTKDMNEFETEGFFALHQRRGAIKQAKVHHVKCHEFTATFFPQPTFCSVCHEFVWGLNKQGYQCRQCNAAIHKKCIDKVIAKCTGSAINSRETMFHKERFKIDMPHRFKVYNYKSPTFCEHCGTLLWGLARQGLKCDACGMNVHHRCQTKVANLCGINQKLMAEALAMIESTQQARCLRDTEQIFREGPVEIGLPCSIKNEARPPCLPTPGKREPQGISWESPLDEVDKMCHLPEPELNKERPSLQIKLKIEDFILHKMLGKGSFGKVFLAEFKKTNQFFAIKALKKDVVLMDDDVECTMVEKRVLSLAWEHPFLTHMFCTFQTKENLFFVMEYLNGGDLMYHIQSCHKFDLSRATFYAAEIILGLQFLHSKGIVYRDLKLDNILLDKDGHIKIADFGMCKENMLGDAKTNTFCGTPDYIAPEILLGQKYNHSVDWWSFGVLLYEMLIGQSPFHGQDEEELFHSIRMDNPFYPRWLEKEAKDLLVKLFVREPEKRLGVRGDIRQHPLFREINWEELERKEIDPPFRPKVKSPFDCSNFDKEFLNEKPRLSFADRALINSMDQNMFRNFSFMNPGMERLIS

In the case of `Cc1c(C(=O)Nc2ccc3ccccc3n2)cnn1-c1ccccc1Br`, in the data set on SW-620 [1], the inhibition result is “Dose-dependent effect”. The Activity with SW-620 [2] was 0%; in data set [4] it was “Dose-dependent effect”; in data set [6] it was “Non-Toxic”; in [11] it was “Non-Toxic”; in the data set with SW-620 [13] it was 57.9%; in data set [14] it was “Non-Toxic”. Moreover, the Activity result was “Dose-dependent effect” in the data set with SW-620 [16], 67.1% in the data set with SW-620 [20] and “Dose-dependent effect” with HT-29. In addition, the inhibition result (in the data set filed under Homo sapiens [3]; in data set [9]; in the data set listed under Homo sapiens [10]; in the data set filed under Homo sapiens [21]) was “Active” in each case. Further, the outcome in data set [5] was inactive. Further, the results for the IC50 (with SW-620 [7]; in [19]) were 11.6 nM and 2.3 nM, respectively. In addition, the results for the AUC(0-inf) in data set [8] and in data set [18] were 13200 ng·h/mL and 57500 ng·h/mL, respectively. In addition, the bioavailability (commonly the share of a dose that reaches the circulation, judged against a reference dose that is usually intravenous) in data set [12] is 22.9%. Further, the half-life – broadly, how long it takes for the measured level to halve – in [15] is 186 min. Moreover, the result in the data set on SW-620 [17] was Active.
